Reference: ChEMBL document CHEMBL1122463, “2,3-dihydro-3-(1-pyrryl)spiro[benzofuran-2,4'-piperidine]s and 2,3-dihydro-3-(1-pyrryl)spiro[benzofuran-2,3'-pyrrolidine]s: novel antihypertensive agents” (1983)
Several values for one entry are separate records, joined by “and”; a condition that tells them apart may be missing. Equal values may be shown once.

Columns and labels:
Rattus norvegicus [1] = experiment: (§1) Oral hypotensive activity in spontaneously hypertensive rats by using tail-cuff method measured as change in systolic BP at the dose of 50 mg/kg po.; format: functional, Blood
How it was run: (§2)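 Okamoto-Aoki strain spontaneously hypertensive rats. Compounds were suspended in distilled water with Tween 80 and given orally every day at 50, 30, 10 or 3 mg/kg. Systolic BP was measured by tail-cuff plethysmography on day 1 (predose and 2 h), day 3 (predose and 2 h) and day 5 (predose, 2 and 4 h). The screen used 4 rats; dose-response used 4–8 rats per dose.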

Rattus norvegicus [2] = experiment: (§3) Oral hypotensive activity in spontaneously hypertensive rats by using tail-cuff method measured as change in systolic BP at the dose of 10 mg/kg po.; format: functional, Blood
How it was run: (§4)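 SHR of the Okamoto-Aoki strain, dosed orally every day with compound suspended in distilled water with Tween 80. Systolic pressure was taken by tail-cuff plethysmography on day 1 (predose, 2 h), day 3 (predose, 2 h) and day 5 (predose, 2 and 4 h). Initial BP is the pretreatment systolic pressure, with 4–8 rats per dose in the dose-response screen.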

Rattus norvegicus [3] = experiment: (§5) Oral hypotensive activity in spontaneously hypertensive rats by using tail-cuff method measured as change in systolic BP at the dose of 25 mg/kg po.; format: functional, Blood; how it was run: as §4
Canis familiaris [4] = experiment: Hemodynamic effect in sinoaortic- deafferented hypertensive dog measured as mean arterial BP after 0 min of 5 mg/kg dose; format: functional, Canis lupus familiaris
Canis familiaris [5] = experiment: Hemodynamic effect in sinoaortic- deafferented hypertensive dog measured as mean arterial BP after 30 min of 5 mg/kg dose; format: functional, Canis lupus familiaris
Canis familiaris [6] = experiment: Hemodynamic effect in sinoaortic- deafferented hypertensive dog measured as mean arterial BP after 5 min of 5 mg/kg dose; format: functional, Canis lupus familiaris
Canis familiaris [7] = experiment: Hemodynamic effect in sinoaortic- deafferented hypertensive dog measured as mean arterial BP after 60 min of 5 mg/kg dose; format: functional, Canis lupus familiaris
Canis familiaris [8] = experiment: Mean arterial BP after administration at a dose of 10 mg/kg iv.; format: functional, Canis lupus familiaris
Canis familiaris [9] = experiment: Mean arterial BP before administration at a dose of 10 mg/kg iv.; format: functional, Canis lupus familiaris
Canis familiaris [10] = experiment: effect of compound at a dose of 10 mg/kg iv, on standard cardiovascular in anesthetized normotensive dogs after administration of carbachol.; format: functional, Canis lupus familiaris, Heart
How it was run: (§6)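 Bilateral vagotomy was performed. BP was recorded via a femoral artery, with iv dosing via a femoral vein; BP and heart rate were recorded continuously. Each iv challenge was given twice before test drug and once after. Challenge doses were epinephrine and norepinephrine 0.5–1.0 μg/kg, and isoproterenol and carbachol 0.25 μg/kg.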

Canis familiaris [11] = experiment: effect of compound at a dose of 10 mg/kg iv, on standard cardiovascular in anesthetized normotensive dogs after administration of epinephrine.; format: functional, Canis lupus familiaris, Heart; how it was run: as §6
Canis familiaris [12] = experiment: effect of compound at a dose of 10 mg/kg iv, on standard cardiovascular in anesthetized normotensive dogs after administration of isoproterenol.; format: functional, Canis lupus familiaris, Heart; how it was run: as §6
Canis familiaris [13] = experiment: effect of compound at a dose of 10 mg/kg iv, on standard cardiovascular in anesthetized normotensive dogs after administration of norepinephrine.; format: functional, Canis lupus familiaris, Heart; how it was run: as §6
Canis familiaris [14] = experiment: effect of compound at a dose of 10 mg/kg iv, on standard cardiovascular in anesthetized normotensive dogs after administration of tyramine.; format: functional, Canis lupus familiaris, Heart
Canis familiaris [15] = experiment: effect of compound at a dose of 10 mg/kg iv, on standard cardiovascular in anesthetized normotensive dogs before administration of carbachol.; format: functional, Canis lupus familiaris, Heart; how it was run: as §6
Canis familiaris [16] = experiment: effect of compound at a dose of 10 mg/kg iv, on standard cardiovascular in anesthetized normotensive dogs before administration of epinephrine.; format: functional, Canis lupus familiaris, Heart; how it was run: as §6
Canis familiaris [17] = experiment: effect of compound at a dose of 10 mg/kg iv, on standard cardiovascular in anesthetized normotensive dogs before administration of isoproterenol.; format: functional, Canis lupus familiaris, Heart; how it was run: as §6
Canis familiaris [18] = experiment: effect of compound at a dose of 10 mg/kg iv, on standard cardiovascular in anesthetized normotensive dogs before administration of norepinephrine.; format: functional, Canis lupus familiaris, Heart; how it was run: as §6
Canis familiaris [19] = experiment: effect of compound at a dose of 10 mg/kg iv, on standard cardiovascular in anesthetized normotensive dogs before administration of tyramine.; format: functional, Canis lupus familiaris, Heart
Canis familiaris [20] = experiment: Mean heart rate after administration at a dose of 10 mg/kg iv.; format: functional, Canis lupus familiaris
Canis familiaris [21] = experiment: Mean heart rate before administration at a dose of 10 mg/kg iv.; format: functional, Canis lupus familiaris
Canis familiaris [22] = experiment: Hemodynamic effect in sinoaortic- deafferented hypertensive dog measured as heart rate after 0 min of 5 mg/kg dose; format: functional, Canis lupus familiaris
Canis familiaris [23] = experiment: Hemodynamic effect in sinoaortic- deafferented hypertensive dog measured as heart rate after 30 min of 5 mg/kg dose; format: functional, Canis lupus familiaris
Canis familiaris [24] = experiment: Hemodynamic effect in sinoaortic- deafferented hypertensive dog measured as heart rate after 5 min of 5 mg/kg dose; format: functional, Canis lupus familiaris
Canis familiaris [25] = experiment: Hemodynamic effect in sinoaortic- deafferented hypertensive dog measured as heart rate after 60 min of 5 mg/kg dose; format: functional, Canis lupus familiaris
Rattus norvegicus [26] = species: Rattus norvegicus; experiment: hypotensive activity in renal hypertensive rats by using tail-cuff method measured as BP on day/h postdrug; format: functional, Blood
How it was run: (§7)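 Renal hypertension (modified Grollman) was made in male Sprague-Dawley rats under pentobarbital sodium 50 mg/kg ip. The right kidney was removed, and silk sutures around both poles of the left kidney constricted the parenchyma. After 3 weeks of stabilization, rats with systolic BP >150 mmHg were used. Compounds were given orally. Systolic BP was measured by tail-cuff predose and at the stated day/h after dosing.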

Rattus norvegicus [27] = species: Rattus norvegicus; experiment: hypotensive activity in renal hypertensive rats by using tail-cuff method measured as initial BP; format: functional, Blood; how it was run: as §7
Rattus norvegicus [28] = species: Rattus norvegicus; experiment: Oral hypotensive activity in spontaneously hypertensive rats by using tail-cuff method measured as the initial BP; format: functional, Blood; how it was run: as §2
Rattus norvegicus [29] = species: Rattus norvegicus; experiment: Hypotensive activity in renal hypertensive rats by using tail-cuff method measured as BP on day/h postdrug; format: functional, Blood
How it was run: (§8)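 Renal hypertension made in male Sprague-Dawley rats (Grollman modification). Under pentobarbital (50 mg/kg ip), the right kidney was removed and silk sutures tied around both poles of the left kidney to constrict it. After 3 weeks, rats with systolic BP >150 mmHg were used. Compound given po daily to 4 rats. Systolic BP by tail-cuff plethysmography at the listed day/hour after dosing.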

Rattus norvegicus [30] = species: Rattus norvegicus; experiment: Hypotensive activity in renal hypertensive rats by using tail-cuff method measured as change in BP on day/h postdrug; format: functional, Blood; how it was run: as §8
Rattus norvegicus [31] = species: Rattus norvegicus; experiment: Oral hypotensive activity in spontaneously hypertensive rats by using tail-cuff method measured as change in systolic BP; format: functional, Blood
How it was run: (§9)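 Okamoto-Aoki spontaneously hypertensive rats. Compound suspended in distilled water with Tween 80, given po daily, screening dose 50 mg/kg, dose-response at 50, 30, 10 or 3 mg/kg unless stated. Systolic BP by tail-cuff plethysmography on day 1 predose and 2 h, day 3 predose and 2 h, and day 5 predose, 2 and 4 h. Reported as peak decrease on day 3 (or day 5) at 2 h ± SEM. n = 4 in screen, 4–8 per dose.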

Rattus norvegicus [32] = experiment: Oral hypotensive activity in spontaneously hypertensive rats by using tail-cuff method measured as change in systolic BP at the dose of 30 mg/kg po.; format: functional, Blood; how it was run: as §2
Canis familiaris [33] = experiment: Hemodynamic effect in sinoaortic- deafferented hypertensive dog measured as cardiac output after 0 min of 10 mg/kg
Canis familiaris [34] = experiment: Hemodynamic effect in sinoaortic- deafferented hypertensive dog measured as cardiac output after 5 min of 10 mg/kg
Canis familiaris [35] = experiment: Hemodynamic effect in sinoaortic- deafferented hypertensive dog measured as cardiac output after 30 min of 10 mg/kg
Canis familiaris [36] = experiment: Hemodynamic effect in sinoaortic- deafferented hypertensive dog measured as cardiac output after 60 min of 10 mg/kg
Canis familiaris [37] = experiment: Hemodynamic effect in sinoaortic- deafferented hypertensive dog measured as left ventricular pressure after 0 min of 10 mg/kg
Canis familiaris [38] = experiment: Hemodynamic effect in sinoaortic- deafferented hypertensive dog measured as left ventricular pressure after 5 min of 10 mg/kg
Canis familiaris [39] = experiment: Hemodynamic effect in sinoaortic- deafferented hypertensive dog measured as left ventricular pressure after 30 min of 10 mg/kg
Canis familiaris [40] = experiment: Hemodynamic effect in sinoaortic- deafferented hypertensive dog measured as left ventricular pressure after 60 min of 10 mg/kg
Rattus norvegicus [41] = experiment: (§10) Oral hypotensive activity in spontaneously hypertensive rats by using tail-cuff method measured as change in systolic BP at the dose of 5 mg/kg po.; format: functional, Blood; how it was run: as §2
Rattus norvegicus [42] = experiment: as §3; format: functional, Blood; how it was run: as §9; remark: listed apart in the source
Rattus norvegicus [43] = experiment: as §5; format: functional, Blood; how it was run: as §9; remark: listed apart in the source
Rattus norvegicus [44] = experiment: as §1; format: functional, Blood; how it was run: as §9; remark: listed apart in the source
Rattus norvegicus [45] = experiment: as §10; format: functional, Blood; how it was run: as §9; remark: listed apart in the source
Rattus norvegicus [46] = experiment: as §10; format: functional, Blood; how it was run: as §4; remark: listed apart in the source

CN1CCC2(C1)Oc1ccccc1C2n1cccc1 (stereo in doubt; 10)
BP (Rattus norvegicus [1]; 50 mg/kg): 197 mmHg
Delta blood pressure (Rattus norvegicus [1]; 50 mg/kg): 38 mmHg

c1ccc2c(c1)OC1(CCNCC1)C2n1cccc1 (stereo unspecified)
BP (Rattus norvegicus [2]): 198 mmHg
Delta blood pressure (Rattus norvegicus [2]): 33 mmHg
BP (Rattus norvegicus [3]): 200 mmHg
Delta blood pressure (Rattus norvegicus [3]): 49 mmHg
BP (Rattus norvegicus [1]): 189 mmHg
Delta blood pressure (Rattus norvegicus [1]): 43 mmHg

CCN1CCC2(CC1)Oc1ccccc1C2n1cccc1 (stereo unspecified)
BP (Canis familiaris [4]): 165 mmHg
BP (Canis familiaris [5]): 98 mmHg
BP (Canis familiaris [6]): 121 mmHg
BP (Canis familiaris [7]): 103 mmHg
BP (Canis familiaris [8]): 106.3 mmHg
BP (Canis familiaris [9]): 132.7 mmHg
BP (Canis familiaris [10]): -37 mmHg
BP (Canis familiaris [11]): 59.7 mmHg
BP (Canis familiaris [12]): -39.3 mmHg
BP (Canis familiaris [13]): 66 mmHg
BP (Canis familiaris [14]): 84.3 mmHg
BP (Canis familiaris [15]): -52 mmHg
BP (Canis familiaris [16]): 44.8 mmHg
BP (Canis familiaris [17]): -34.3 mmHg
BP (Canis familiaris [18]): 56.7 mmHg
BP (Canis familiaris [19]): 64.3 mmHg
Rate (Canis familiaris [20]): 126 beats min-1
Rate (Canis familiaris [21]): 167 beats min-1
Rate (Canis familiaris [22]): 170 beats min-1
Rate (Canis familiaris [23]): 126 beats min-1
Rate (Canis familiaris [24]): 134 beats min-1
Rate (Canis familiaris [25]): 132 beats min-1
BP (Rattus norvegicus [26]): 131 mmHg and 113 mmHg and 116 mmHg and 129 mmHg
BP (Rattus norvegicus [27]): 162 mmHg
BP (Rattus norvegicus [28]): 180 mmHg and 214 mmHg
BP (Rattus norvegicus [1]): 187 mmHg
Delta blood pressure (Rattus norvegicus [1]): 71 mmHg
BP (Rattus norvegicus [29]): 110 mmHg
Delta blood pressure (Rattus norvegicus [30]): 31 mmHg and 52 mmHg and 49 mmHg and 46 mmHg and 33 mmHg
Delta blood pressure (Rattus norvegicus [31]): 27 mmHg and 38 mmHg
BP (Rattus norvegicus [32]): 187 mmHg
Delta blood pressure (Rattus norvegicus [32]): 71 mmHg
Cardiac output (Canis familiaris [33]): 2120 mL/min
Cardiac output (Canis familiaris [34]): 1600 mL/min
Cardiac output (Canis familiaris [35]): 1530 mL/min
Cardiac output (Canis familiaris [36]): 1600 mL/min
dP/dt (Canis familiaris [37]): 27.2 1/Pmax
dP/dt (Canis familiaris [38]): 20.3 1/Pmax
dP/dt (Canis familiaris [39]): 21.2 1/Pmax
dP/dt (Canis familiaris [40]): 25.6 1/Pmax

O=C(CCCN1CCC2(CC1)Oc1ccccc1C2n1cccc1)c1ccc(F)cc1 (stereo unspecified)
BP (Rattus norvegicus [28]): 199 mmHg
Delta blood pressure (Rattus norvegicus [31]): 37 mmHg

c1ccc(CN2CCC3(C2)Oc2ccccc2C3n2cccc2)cc1 (stereo unspecified)
BP (Rattus norvegicus [2]): 171 mmHg
BP (Rattus norvegicus [3]): 185 mmHg
BP (Rattus norvegicus [1]): 211 mmHg
BP (Rattus norvegicus [41]): 198 mmHg
Delta blood pressure (Rattus norvegicus [42]): -10 mmHg
Delta blood pressure (Rattus norvegicus [43]): 18 mmHg
Delta blood pressure (Rattus norvegicus [44]): 42 mmHg
Delta blood pressure (Rattus norvegicus [45]): 27 mmHg

c1ccc2c(c1)OC1(CCNC1)C2n1cccc1 (stereo unspecified)
BP (Rattus norvegicus [2]): 179 mmHg
Delta blood pressure (Rattus norvegicus [2]): 36 mmHg
BP (Rattus norvegicus [3]): 181 mmHg
Delta blood pressure (Rattus norvegicus [3]): 13 mmHg
BP (Rattus norvegicus [1]): 223 mmHg
Delta blood pressure (Rattus norvegicus [1]): 58 mmHg
BP (Rattus norvegicus [41]): 200 mmHg
Delta blood pressure (Rattus norvegicus [46]): 17 mmHg
